# Data published in ChEMBL document CHEMBL2429849, “Substrate-based fragment identification for the development of selective, nonpeptidic inhibitors of striatal-enriched protein tyrosine phosphatase” (J Med Chem, 2013).
# B1: Tyrosine-protein phosphatase non-receptor type 5 (Homo sapiens), P54829 (protein)
# chain: MNYEGARSERENHAADDSEGGALDMCCSERLPGLPQPIVMEALDEAEGLQDSQREMPPPPPPSPPSDPAQKPPPRGAGSHSLTVRSSLCLFAASQFLLACGVLWFSGYGHIWSQNATNLVSSLLTLLKQLEPTAWLDSGTWGVPSLLLVFLSVGLVLVTTLVWHLLRTPPEPPTPLPPEDRRQSVSRQPSFTYSEWMEEKIEDDFLDLDPVPETPVFDCVMDIKPEADPTSLTVKSMGLQERRGSNVSLTLDMCTPGCNEEGFGYLMSPREESAREYLLSASRVLQAEELHEKALDPFLLQAEFFEIPMNFVDPKEYDIPGLVRKNRYKTILPNPHSRVCLTSPDPDDPLSSYINANYIRGYGGEEKVYIATQGPIVSTVADFWRMVWQEHTPIIVMITNIEEMNEKCTEYWPEEQVAYDGVEITVQKVIHTEDYRLRLISLKSGTEERGLKHYWFTSWPDQKTPDRAPPLLHLVREVEEAAQQEGPHCAPIIVHCSAGIGRTGCFIATSICCQQLRQEGVVDILKTTCQLRQDRGGMIQTCEQYQFVHHVMSLYEKQLSHQSPE
# Assays:
# [1] = target: T1, Tyrosine-protein phosphatase non-receptor type 5 (Homo sapiens, UniProt P54829); experiment: Inhibition of human STEP using pNPP as substrate after 5 mins by spectrophotometric plate reader analysis
# T1 sequence (P54829 whole entry): B1 chain
# [2] = target: T2, Dual specificity protein phosphatase 10 (Homo sapiens, UniProt Q9Y6W6); experiment: Inhibition of human MKP5 using DiFMUP as substrate after 5 mins by spectrophotometric plate reader analysis
# T2 sequence (Q9Y6W6 whole entry): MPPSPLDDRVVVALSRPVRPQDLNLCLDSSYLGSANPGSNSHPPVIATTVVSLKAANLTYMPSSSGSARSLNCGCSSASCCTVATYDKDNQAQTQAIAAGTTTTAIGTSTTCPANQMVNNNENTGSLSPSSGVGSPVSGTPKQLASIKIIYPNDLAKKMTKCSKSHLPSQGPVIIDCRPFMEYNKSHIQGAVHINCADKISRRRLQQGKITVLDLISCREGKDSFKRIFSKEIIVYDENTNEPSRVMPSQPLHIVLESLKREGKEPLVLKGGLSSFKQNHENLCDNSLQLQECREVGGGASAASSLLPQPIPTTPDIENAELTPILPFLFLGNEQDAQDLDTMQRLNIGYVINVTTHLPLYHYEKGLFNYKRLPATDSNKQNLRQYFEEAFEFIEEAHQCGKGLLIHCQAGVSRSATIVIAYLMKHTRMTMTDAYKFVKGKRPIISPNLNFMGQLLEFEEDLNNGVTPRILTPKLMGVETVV
# Summary of the method: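 The […] substrate was DiFMUP. Buffer was Tris-HCl pH 8.0 with Triton X-100 and 5 mM DTT. Inhibitor was preincubated with enzyme for 5 min at 27 °C before adding substrate. Ki from nonlinear regression of initial-rate substrate–velocity data at several inhibitor concentrations; at least duplicate.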
# [3] = target: Receptor-type tyrosine-protein phosphatase F (Homo sapiens, UniProt P10586); experiment: Inhibition of human LAR using pNPP as substrate after 5 mins by spectrophotometric plate reader analysis
# Summary of the method: (§1)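 Enzyme preincubated 5 min at 27 °C with serially diluted inhibitor (from DMSO) in imidazole/NaCl buffer pH 7.0 with 0.01% Triton X-100 and 5 mM DTT. Started with pNPP (500 μM in assay) and read at 405 nm for 20 min. The pNPP KM was measured for each enzyme. Ki from nonlinear regression of substrate–velocity curves at several inhibitor levels; at least duplicate.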
# Homo sapiens [4] = organism: Homo sapiens; experiment: Selectivity ratio of Ki for human CD45 to Ki for human STEP
# Summary of the method: (§2)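 STEP, CD45, LAR and TC-PTP used pNPP (500 μM) in imidazole/NaCl pH 7.0 with Triton X-100, read at 405 nm for 20 min. MKP5 used DiFMUP in Tris-HCl pH 8.0. The enzyme's own pNPP KM was used in analysis; ratio of the Ki values.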
# Homo sapiens [5] = organism: Homo sapiens; experiment: Selectivity ratio of Ki for human MKP5 to Ki for human STEP; summary of the method: as §2
# [6] = target: T3, Receptor-type tyrosine-protein phosphatase C (Homo sapiens, UniProt P08575); experiment: Inhibition of human CD45 using pNPP as substrate after 5 mins by spectrophotometric plate reader analysis; summary of the method: as §1
# T3 sequence (P08575 whole entry): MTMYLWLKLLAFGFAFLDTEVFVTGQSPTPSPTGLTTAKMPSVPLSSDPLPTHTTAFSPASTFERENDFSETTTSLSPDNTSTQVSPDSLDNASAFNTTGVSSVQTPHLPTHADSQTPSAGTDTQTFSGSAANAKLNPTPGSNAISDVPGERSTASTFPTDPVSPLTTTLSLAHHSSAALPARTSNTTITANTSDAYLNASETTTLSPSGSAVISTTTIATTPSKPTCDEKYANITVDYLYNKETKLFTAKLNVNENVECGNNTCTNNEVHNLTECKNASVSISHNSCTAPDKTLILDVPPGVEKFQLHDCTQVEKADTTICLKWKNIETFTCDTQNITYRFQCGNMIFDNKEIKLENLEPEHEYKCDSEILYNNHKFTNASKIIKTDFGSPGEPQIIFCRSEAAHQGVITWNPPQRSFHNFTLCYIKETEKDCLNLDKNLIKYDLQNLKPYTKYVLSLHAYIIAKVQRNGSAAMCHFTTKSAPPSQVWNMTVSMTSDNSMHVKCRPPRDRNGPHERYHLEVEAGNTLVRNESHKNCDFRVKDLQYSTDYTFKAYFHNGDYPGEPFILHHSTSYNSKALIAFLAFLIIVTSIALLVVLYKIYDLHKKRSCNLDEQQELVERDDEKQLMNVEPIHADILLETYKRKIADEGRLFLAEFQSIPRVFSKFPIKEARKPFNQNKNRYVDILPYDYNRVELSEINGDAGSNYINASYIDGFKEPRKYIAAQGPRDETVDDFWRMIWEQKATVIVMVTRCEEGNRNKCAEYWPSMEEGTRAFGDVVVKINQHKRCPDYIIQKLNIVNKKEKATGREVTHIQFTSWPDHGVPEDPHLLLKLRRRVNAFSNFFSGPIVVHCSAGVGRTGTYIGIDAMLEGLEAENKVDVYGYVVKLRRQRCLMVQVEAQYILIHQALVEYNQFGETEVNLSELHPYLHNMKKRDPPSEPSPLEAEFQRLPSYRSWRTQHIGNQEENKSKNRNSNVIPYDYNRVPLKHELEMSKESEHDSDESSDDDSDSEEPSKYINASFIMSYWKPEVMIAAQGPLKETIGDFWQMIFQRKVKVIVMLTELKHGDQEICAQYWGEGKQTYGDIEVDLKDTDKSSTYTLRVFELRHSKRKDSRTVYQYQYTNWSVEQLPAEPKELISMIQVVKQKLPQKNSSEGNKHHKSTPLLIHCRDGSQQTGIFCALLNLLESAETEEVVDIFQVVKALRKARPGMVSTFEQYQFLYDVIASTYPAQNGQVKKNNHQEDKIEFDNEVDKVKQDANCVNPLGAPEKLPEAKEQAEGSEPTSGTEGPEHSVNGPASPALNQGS
# Homo sapiens [7] = organism: Homo sapiens; experiment: Selectivity ratio of Ki for human LAR to Ki for human STEP; summary of the method: as §2
# Homo sapiens [8] = organism: Homo sapiens; experiment: Selectivity ratio of Ki for human TC-PTP to Ki for human STEP; summary of the method: as §2
# [9] = target: T4, Tyrosine-protein phosphatase non-receptor type 2 (Homo sapiens, UniProt P17706); experiment: Inhibition of human TC-PTP using pNPP as substrate after 5 mins by spectrophotometric plate reader analysis
# T4 sequence (P17706 whole entry): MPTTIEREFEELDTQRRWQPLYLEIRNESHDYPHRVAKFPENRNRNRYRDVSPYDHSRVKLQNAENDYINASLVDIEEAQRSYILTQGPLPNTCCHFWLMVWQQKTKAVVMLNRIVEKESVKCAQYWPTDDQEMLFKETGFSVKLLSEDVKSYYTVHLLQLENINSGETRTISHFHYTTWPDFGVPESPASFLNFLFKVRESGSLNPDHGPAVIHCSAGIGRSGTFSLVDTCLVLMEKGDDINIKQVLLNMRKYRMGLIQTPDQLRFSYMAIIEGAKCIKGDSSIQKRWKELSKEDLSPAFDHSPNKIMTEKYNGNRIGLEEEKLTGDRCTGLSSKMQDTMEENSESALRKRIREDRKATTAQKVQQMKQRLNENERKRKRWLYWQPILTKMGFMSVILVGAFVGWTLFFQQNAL
# Summary of the method: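 Selectivity assay using the STEP Ki protocol. Enzyme was preincubated 5 min at 27 °C with two- or three-fold inhibitor serial dilutions in DMSO, in imidazole/NaCl buffer at pH 7.0 with 0.01% Triton X-100 and 5 mM DTT. Reaction started with pNPP (500 μM in assay), read continuously at 405 nm for 20 min. Ki came from nonlinear regression of substrate-velocity curves, using this enzyme's pNPP KM; at least duplicate.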
# [10] = substrate: O=C(Cc1ccc(OP(=O)(O)O)cc1)Nc1ccccc1; experiment: (§3) Activity at human STEP measured for 20 mins by spectrophotometric plate reader analysis
# Summary of the method: (§4)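 Substrate KM by coupled assay: STEP 100 nM with MESG 400 μM, PNP 1 U/mL, 5 mM DTT in imidazole/NaCl buffer with Triton X-100, pH 7.0; preincubated 3 min at 27 °C, then started with substrate (about 0–3.00 mM in assay, from DMSO). Followed 20 min at 360 nm, 27 °C; KM from Michaelis–Menten fit of initial rates.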
# [11] = substrate: O=P(O)(O)Oc1ccccc1; experiment: as §3; summary of the method: as §4
# [12] = substrate: O=C(Oc1cccc(OP(=O)(O)O)c1)c1ccccc1; experiment: as §3; summary of the method: as §4
# [13] = substrate: O=P(O)(O)Oc1ccc(-c2ccccc2)cc1; experiment: as §3; summary of the method: as §4
# [14] = substrate: CC(C)(C)CC(C)(C)c1ccc(OP(=O)(O)O)cc1; experiment: as §3; summary of the method: as §4
# [15] = substrate: O=[N+]([O-])c1ccc(OP(=O)(O)O)cc1; experiment: as §3; summary of the method: as §4
# [16] = substrate: O=P(O)(O)Oc1cccc(Nc2ccccc2)c1; experiment: as §3; summary of the method: as §4
# [17] = substrate: COC(=O)[C@H](Cc1ccc(OP(=O)(O)O)cc1)NC(C)=O; experiment: as §3; summary of the method: as §4
# [18] = substrate: O=P(O)(O)Oc1cccc(-c2ccccc2)c1; experiment: as §3; summary of the method: as §4
# [19] = substrate: CC(Cc1ccccc1)c1ccc(OP(=O)(O)O)cc1; experiment: as §3; summary of the method: as §4
# Chain of Receptor-type tyrosine-protein phosphatase F (P10586 whole entry): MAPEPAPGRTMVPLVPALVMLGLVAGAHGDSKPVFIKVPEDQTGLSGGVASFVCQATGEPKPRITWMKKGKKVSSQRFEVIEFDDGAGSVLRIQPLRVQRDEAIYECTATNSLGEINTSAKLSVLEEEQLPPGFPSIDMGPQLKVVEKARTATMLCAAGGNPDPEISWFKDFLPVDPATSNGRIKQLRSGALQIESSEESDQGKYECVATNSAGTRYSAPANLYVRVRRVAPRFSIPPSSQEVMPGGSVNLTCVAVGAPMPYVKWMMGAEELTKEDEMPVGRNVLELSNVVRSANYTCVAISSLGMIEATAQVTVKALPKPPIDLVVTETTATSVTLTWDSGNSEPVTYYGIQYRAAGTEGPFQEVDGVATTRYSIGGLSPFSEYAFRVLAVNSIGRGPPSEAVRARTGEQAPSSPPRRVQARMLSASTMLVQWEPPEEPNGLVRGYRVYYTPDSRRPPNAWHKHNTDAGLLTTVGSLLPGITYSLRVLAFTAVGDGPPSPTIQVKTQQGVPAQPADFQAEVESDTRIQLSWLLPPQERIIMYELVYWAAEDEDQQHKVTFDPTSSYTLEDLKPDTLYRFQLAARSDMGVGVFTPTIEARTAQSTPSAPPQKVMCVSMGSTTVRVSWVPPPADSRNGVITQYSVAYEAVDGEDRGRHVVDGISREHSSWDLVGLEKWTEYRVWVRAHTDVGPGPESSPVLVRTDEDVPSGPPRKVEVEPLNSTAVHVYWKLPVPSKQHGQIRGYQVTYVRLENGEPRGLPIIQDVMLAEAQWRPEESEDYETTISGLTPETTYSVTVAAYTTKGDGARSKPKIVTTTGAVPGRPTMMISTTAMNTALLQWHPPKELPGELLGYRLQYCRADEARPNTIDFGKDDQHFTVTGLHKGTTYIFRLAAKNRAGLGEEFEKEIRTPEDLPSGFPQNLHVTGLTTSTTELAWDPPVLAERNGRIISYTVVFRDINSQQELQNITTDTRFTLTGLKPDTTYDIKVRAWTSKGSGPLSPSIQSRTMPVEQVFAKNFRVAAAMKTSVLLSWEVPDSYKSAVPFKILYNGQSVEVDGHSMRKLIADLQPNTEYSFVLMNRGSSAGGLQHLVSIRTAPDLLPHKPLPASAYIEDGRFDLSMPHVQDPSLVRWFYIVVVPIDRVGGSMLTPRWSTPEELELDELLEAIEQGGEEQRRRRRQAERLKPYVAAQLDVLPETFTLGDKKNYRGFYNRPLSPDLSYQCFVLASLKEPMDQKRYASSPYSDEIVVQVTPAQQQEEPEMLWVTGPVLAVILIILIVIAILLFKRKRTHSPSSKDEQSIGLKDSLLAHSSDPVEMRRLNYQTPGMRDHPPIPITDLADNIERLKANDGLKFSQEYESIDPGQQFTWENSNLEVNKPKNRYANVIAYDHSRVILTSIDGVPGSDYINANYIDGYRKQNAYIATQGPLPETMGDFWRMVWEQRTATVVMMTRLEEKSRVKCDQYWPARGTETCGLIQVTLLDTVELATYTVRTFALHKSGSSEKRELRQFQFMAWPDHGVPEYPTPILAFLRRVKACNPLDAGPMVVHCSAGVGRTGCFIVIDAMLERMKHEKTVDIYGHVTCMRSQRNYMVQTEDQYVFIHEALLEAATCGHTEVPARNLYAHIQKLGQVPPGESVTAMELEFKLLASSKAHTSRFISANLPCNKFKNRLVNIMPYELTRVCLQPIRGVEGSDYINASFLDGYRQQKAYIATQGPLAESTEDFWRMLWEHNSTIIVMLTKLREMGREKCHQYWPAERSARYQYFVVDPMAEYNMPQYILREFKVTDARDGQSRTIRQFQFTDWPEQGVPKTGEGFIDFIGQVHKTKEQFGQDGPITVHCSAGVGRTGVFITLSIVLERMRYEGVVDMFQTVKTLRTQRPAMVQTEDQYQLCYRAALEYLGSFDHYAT
molecule,measurement,setting,value
O=P(O)(O)[C@@H](O)c1ccc(-c2cccc([C@@H](O)c3ccc(Cl)c(Cl)c3)c2)cc1,Ki,[1],88 µM
O=P(O)(O)C(F)(F)c1cccc(-c2ccccc2)c1,Ki,[1],337 µM
O=P(O)(O)C(F)(F)c1ccc(-c2cccc(Nc3ccccc3)c2)cc1,Ki,[1],112 µM
CS(=O)(=O)Nc1cccc(-c2ccc(C(F)(F)P(=O)(O)O)cc2)c1,Ki,[1],113 µM
O=P(O)(O)C(F)(F)c1ccc(-c2ccccc2)cc1,Ki,[1],120 µM
CS(=O)(=O)Nc1ccccc1-c1ccc(C(F)(F)P(=O)(O)O)cc1,Ki,[1],673 µM
O=P(O)(O)[C@@H](O)c1ccc(-c2cccc([C@H](O)c3ccc(Cl)c(Cl)c3)c2)cc1,Ki,[1],93 µM
O=P(O)(O)C(F)(F)c1cccc(-c2cccc(C3CCCCC3)c2O)c1,Ki,[2],150 µM
same,Ki,[3],> 900 µM
same,Ki,[1],20 µM
same,Ratio Ki,Homo sapiens [4],> 25
same,Ratio Ki,Homo sapiens [5],7.5
same,Ki,[6],> 500 µM
same,Ratio Ki,Homo sapiens [7],> 45
same,Ratio Ki,Homo sapiens [8],3.6
same,Ki,[9],71 µM
B1,Km,[10],133 µM
same,Km,[11],2730 µM
same,Km,[12],327 µM
same,Km,[13],169 µM
same,Km,[14],260 µM
same,Km,[15],745 µM
same,Km,[16],650 µM
same,Km,[17],378 µM
same,Km,[18],277 µM
same,Km,[19],128 µM
